# Source: PubChem BioAssay
# Compounds with a hit are over-represented: about 1.2% of the library has one in this group of screens.
# NSD2 inh: NSD2 (human) methyltransferase inhibition. O96028. NSD2 peptide methylation, AlphaScreen, 120 min. inhibition, % at 12.5 µM. 0.54% of 310,000 active. AID 743445; in the data active = inhibition above about 50%
# FN deposit inh: fibronectin deposition inhibition | AH1F fibroblasts, Alexa488-fibronectin deposition fluorescence, overnight | inhibition, % at 12.6 µM | 0.086% of 350,000 active | AID 743247;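 active = mean inhibition across replicates of 30% or more, regardless of how many single replicates reach that level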;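 also: positive control wells lacked labelled fibronectin entirely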
#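 Material: AH1F fibroblast monolayer depositing Alexa488-labelled fibronectin into matrix / Amount: 10000 AH1F cells per well / Signal: fluorescence 485/525 nm / Medium: DMEM, 2% serum / Compound: single dose, pinned / Incubation: 1 h cell adhesion before compound, then overnight fibronectin incubation / Reagent: Alexa488-FN, 24 nM final / Read-out: inhibition of fibronectin deposition signal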
# Glyco luc inh: N-linked glycosylation inhibition. D54 ERlucT glycosylation luciferase reporter, 24 h; percent of 100 nM tunicamycin response. reporter increase, % at 12.5 µM. 0.23% of 360,000 active;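 active = mean luciferase reporter signal, scaled so untreated is 0 and the glycosylation-blocking control 100, at or above a set limit in every replicate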;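 also: luciferase carries N-glycosylation sites so blocking glycosylation raises the light; 0% = median of neutral control wells and 100% = median of 100 nM tunicamycin wells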
# AF4-AF9 inh: blocks AF4 peptide binding to human AF9; P42568; AlphaScreen, biotin-AF4 peptide binding to FLAG-AF9; AID 651704; 0.47% of 350,000 active; inhibition, % at 10 µM;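 active = every replicate reaching a set inhibition limit, whatever the replicate mean, cut at about 25% in these data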;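 also: 0% = plate neutral control median and 100% = total signal loss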
# Target sequence (P42568 whole entry, looked up): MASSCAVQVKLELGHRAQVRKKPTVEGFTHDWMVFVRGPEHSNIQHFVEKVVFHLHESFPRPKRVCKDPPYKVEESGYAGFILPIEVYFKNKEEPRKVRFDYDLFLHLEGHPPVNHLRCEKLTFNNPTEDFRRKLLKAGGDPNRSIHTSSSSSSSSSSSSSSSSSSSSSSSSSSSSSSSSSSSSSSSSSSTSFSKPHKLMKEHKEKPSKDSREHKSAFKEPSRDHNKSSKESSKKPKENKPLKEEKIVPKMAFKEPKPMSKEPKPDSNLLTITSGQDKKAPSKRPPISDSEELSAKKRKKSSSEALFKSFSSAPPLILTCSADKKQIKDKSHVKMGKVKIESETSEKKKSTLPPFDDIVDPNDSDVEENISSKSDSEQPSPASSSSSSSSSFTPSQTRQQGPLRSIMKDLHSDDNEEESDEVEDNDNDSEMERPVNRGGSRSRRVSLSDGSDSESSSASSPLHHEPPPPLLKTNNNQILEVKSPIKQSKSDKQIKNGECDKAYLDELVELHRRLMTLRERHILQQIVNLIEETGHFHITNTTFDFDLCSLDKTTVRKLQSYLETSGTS
# RAD52 anneal inh: inhibitors of human RAD52 DNA annealing. recombinant RAD52 DNA annealing, FRET fluorescence. inhibition, % at 18.7 µM. 0.46% of 360,000 active. AID 651710;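 active = every replicate showing at least 50% inhibition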
# RAD54 branch: inhibitors of human RAD54 branch migration | 0.14% of 360,000 active | Q92698 | RAD54 Holliday junction branch migration, FAM/BHQ fluorescence | inhibition, % at 10.4 µM;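 active = mean normalized replicate activity at least 40 and at least half of replicates scoring 40 or more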;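 also: 0% = median of neutral control wells and 100% = median of positive control wells; inhibitors cause a drop in the FAM fluorescence signal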
# Alpha artifact: counter-screen for NSD2 inhibitors: AlphaScreen artifacts; 9.4% of 1,500 active; AlphaScreen artifact counterscreen, preloaded methylated H4 peptide; AC35, µM (titrated, usually from 10 µM), inactives show at the top dose activity change, negative = signal loss; shares compounds with NSD2 inh; call rule not given here
# An asterisk follows results filed as active; i = inactive; ? = inconclusive; . = no result given.
SMILES,NSD2 inh,FN deposit inh,Glyco luc inh,AF4-AF9 inh,RAD52 anneal inh,RAD54 branch,Alpha artifact
O=S(=O)(O)c1cccc2c(N=Nc3ccc(O)c4ncccc34)cccc12,66.2*,.,-0.9,.,-1.7,5.3,-13.3%
CC1(C)CN(c2cccc(C#N)c2)C1=O,55.9*,12.9,2.2,-1.1,-2.4,.,-3.4%
Cc1ccc(C(=O)NC(=C(Cl)Cl)S(=O)(=O)c2ccccc2)cc1,5.9,2.0,?,1.2,-10.8,.,.
S=C1NCN(Cc2ccco2)CN1CCc1ccccc1,53.3*,-9.5,0.8,2.7,-6.6,0.6,-2.9%
O=C1NN(c2ccc(Cl)cc2)C(=O)/C1=C\c1ccc(-c2cccc(C(=O)O)c2)o1,53.8*,0.3,1.2,-2.2,-41.2,.,-12.1%
CO[C@@H](CN(C)Cc1cc(F)ccc1F)[C@H](C)CN(C(=O)Nc1ccc(F)cc1)[C@H](C)CO,.,-0.5,.,3.1,-6.7,4.8,.
Oc1cc(NCCc2cccnc2)cc2cccnc12,.,-3.8,11.2,?,7.9,2.0,.
Cn1c(=O)c2c(-c3ccccc3)n(Cc3cccnc3)cc2n(C)c1=O,52.7*,.,1.8,.,.,-0.5,-3.7%
O=C1[C@H](Cc2ccc(C(F)(F)F)cc2)CCn2cc(nn2)COC[C@H]2CCCCN12,.,-17.8,.,.,.,.,.
Cc1ccc(C#N)c(SCc2ccccc2F)n1,60.4*,-5.2,-3.6,-2.8,-9.6,9.5,-1.1%
COc1cn(-c2ccccc2)nc1C(=O)NCc1ccccc1,79.5*,-4.2,1.1,8.1,-9.3,5.4,-4.5%
O=C(C1CCC1)N1CC2(C1)[C@H](c1ccccc1)[C@H](CO)N2Cc1ccc(Cl)cc1,.,-3.6,.,4.6,-7.1,.,.
CN1C(=O)c2cc(NC(=O)Nc3ccc(Cl)cc3)ccc2OC[C@H]2O[C@H](CC(=O)NCCN3CCCCC3)CC[C@@H]21,.,-10.3,.,5.3,31.3,6.0,.
O=C1c2cc(O)c(O)cc2OC(c2ccc(O)c(O)c2)C1O (centres undefined),68.1*,4.0,2.5,0.2,-8.2,.,-11.4%
COc1cc(C(=O)Oc2cccc(/C=N/NC(=O)c3cccnc3)c2)cc(OC)c1OC,97.9*,-5.2,19.4,3.7,-23.6,2.4,-1.1%
O=C(C[C@@H]1C[C@@H]2c3cc(NC(=O)c4ccc5c(c4)OCO5)ccc3O[C@@H]2[C@H](CO)O1)NC1CCCCC1,.,.,.,-1.0,13.2,-0.3,.
COc1ccc(N/C(=N\c2nc(C)cc(C)n2)NC(C)=O)cc1OC,-2.5,4.4,-0.1,.,.,13.2,.
C=CCNc1nc(NCc2ccc(NC(C)=O)cc2)c2sc(-c3ccccc3)cc2n1,-2.2,.,-5.2,-0.1,-31.5,-7.9,.
CCC(=O)N1C[C@@H](C)[C@@H](OC)CN(C)C(=O)c2ccc(NC(=O)NC(C)C)cc2OC[C@@H]1C,.,-14.1,.,-1.6,-2.5,8.0,.
O=C(C[C@@H]1CC[C@H](NS(=O)(=O)c2ccc(F)cc2)[C@@H](CO)O1)N1CCc2ccccc2C1,.,.,.,-1.1,-6.9,3.0,.
COc1cc(/C=C2\SC(N)=NC2=O)cc(Cl)c1O,67.7*,0.6,0.3,-5.5,-50.7,-9.8,-3.8%
Cc1ccc2c(c1)=N/C(=N\c1[nH]c(O)c3ccccc13)N=2,0.5,-0.3,-0.5,0.5,-90.9,0.6,.
NC(=O)C1Cc2ccccc2CN1S(=O)(=O)c1ccc(Cl)s1 (centres undefined),88.7*,-2.9,-0.4,-0.3,-19.4,5.5,-3.1%
COc1ccc(S(=O)(=O)Nc2ccc3c(c2)C(=O)N([C@H](C)CO)C[C@@H](C)[C@H](CN(C)S(=O)(=O)c2cccs2)O3)cc1,.,-16.7,.,0.0,-3.7,-1.1,.
CCC(CC)c1nnc(NC(=O)CCS(=O)(=O)Cc2ccccc2)s1,61.1*,9.3,-11.0,20.8,-6.9,7.9,-0.7%
SMILES,NSD2 inh,FN deposit inh,Glyco luc inh,AF4-AF9 inh,RAD52 anneal inh,RAD54 branch,Alpha artifact
CSC1=NSC2=NC(=O)/C(=C/c3coc4ccccc4c3=O)C(=N)N12,74.9*,-8.8,-1.0,-3.9,i,.,0.2%
CCCCn1c(NS(=O)(=O)c2ccccc2)c(S(=O)(=O)c2ccc(C)cc2)c2nc3ccccc3nc21,102.4*,-5.6,2.1,1.7,-1.3,.,-1.7%
COCCNC(=O)c1ccc(CN2CCc3ccccc3C2)cc1,55.8*,-18.1,1.8,-0.1,-15.1,.,-3.7%
C[C@@H]1CN([C@@H](C)CO)C(=O)c2cc(/C=C/c3ccccc3)cnc2O[C@@H]1CN(C)Cc1cncnc1,.,-16.1,.,2.1,1.2,.,.
CC(=O)NC(c1cccc(F)c1)c1nc(-c2ccccc2C)cs1 (centres undefined),13.2,5.3,19.0,-0.7,-4.5,10.2,.
Cc1ccc(C(=O)Nc2ccc(CC(=O)O)cc2)o1,126.2*,-6.0,0.5,.,.,11.1,-3.1%
Cc1cc(C(=O)c2ccccc2)cc(C)c1O,-1.1,1.5,0.1,-5.7,-10.2,.,.
CCN(CC)CCOC(=O)c1ccc(N/C=C(/C#N)c2nc(-c3cccc(OC)c3)cs2)cc1,-1.3,5.3,-1.2,-0.6,-10.6,-4.5,.
COc1ccccc1OCC(=O)Nc1ccc(S(=O)(=O)N2CCCC2)cc1,69.5*,5.5,-1.6,-0.1,-2.5,-5.2,-1.7%
Cc1cccc(NC(=O)CSCC(=O)NCc2cccc(C(F)(F)F)c2)c1,97.9*,.,2.8,-0.8,-6.3,-7.3,1.3%
CC(=O)c1cccc(NC(=O)CC2CCCC2)c1,52.6*,6.0,2.1,-1.7,3.6,2.1,-2.7%
O=C(CSc1ccc(-c2cccnc2)nn1)N1CCCC1,52.5*,-17.7,3.3,1.4,-7.3,.,2.2%
O=C(Cc1ccccc1)N1C[C@H]2[C@@H](c3ccccc31)[C@@H](CO)N2C(=O)C1CC1,.,0.3,.,-0.8,3.9,-4.6,.
Cc1c(C)n(Cc2ccccc2)c2ccc(C(=O)NCCN3CCOCC3)cc12,9.5,1.1,-2.0,10.7,15.8,-11.4,.
CCNC(=O)Cc1ccc(NS(=O)(=O)c2ccc(F)cc2)cc1,109.1*,6.2,-0.9,.,.,3.9,-1.7%
O=C(C[C@H]1C[C@H]2c3cc(NS(=O)(=O)c4ccc(F)cc4)ccc3O[C@H]2[C@@H](CO)O1)NCc1ccccn1,.,.,.,-0.4,-0.7,0.9,.
COc1ccc(CNC(=O)C[C@H]2C=C[C@H](NC(=O)c3ccc4c(c3)OCO4)[C@@H](CO)O2)cc1,.,-5.8,.,-3.6,7.4,-2.2,.
CCCNC(=O)N1C[C@@H]2[C@H](c3ccccc31)[C@H](CO)N2C(=O)NC(C)C,.,.,.,.,.,-8.1,.
C[C@@H]1ON(C)[C@H]2C[C@H]3c4[nH]c5cccc(-c6ccccc6)c5c4CCN3C[C@@H]12,.,-6.7,.,.,-18.2,.,.
CCCCn1nnc(NC(=O)c2ccco2)n1,122.8*,.,-0.7,.,.,3.7,3.2%
CC1CCCC(NC(=O)COC(=O)c2c[nH]c(=O)[nH]c2=O)C1C (centres undefined),77.8*,.,0.7,.,.,-6.0,-6.5%
